Values belong to the compound of their own block, whether it stands above or below them. Activity calls are given as the source filed them. No cut-off for these calls is given here.
Experiments:
[1] = Half life in Sprague-Dawley rat at 10 mg/kg, iv measured after 2 to 26 hrs; assay type: ADME, organism-based; conditions: in vivo
[2] = Cmax in Sprague-Dawley rat at 20 mg/kg, po measured after 2 to 26 hrs; assay type: ADME, organism-based; design: dose 20 mg/kg, route oral; conditions: in vivo
[3] = Clearance in human liver microsomes; assay type: ADME, Microsome
[4] = Unbound fraction in mouse plasma at 2 uM; assay type: ADME, cell-free
[5] = Unbound fraction in human plasma at 2 uM; assay type: ADME, cell-free
CYP3A4 [6] = target: T1, CYP3A4 (Homo sapiens, UniProt P08684); test: Inhibition of CYP3A4 (unknown origin) at 10 uM using midazolam substrate relative to control; assay type: ADME; conditions: probe midazolam
Outline: (§1)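 The CYP3A4 assay was run with midazolam or with testosterone as substrate.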

CYP3A4 [7] = target: T1, CYP3A4; test: Inhibition of CYP3A4 (unknown origin) at 10 uM using testosterone substrate relative to control; assay type: ADME; conditions: probe testosterone; outline: as §1
CYP2C9 = CYP2C9 (Homo sapiens, UniProt P11712); test: Inhibition of CYP2C9 (unknown origin) at 10 uM relative to control; assay type: ADME
CYP2D6 = CYP2D6 (Homo sapiens, UniProt P10635); test: Inhibition of CYP2D6 (unknown origin) at 10 uM relative to control; assay type: ADME
CYP2C8 = target: T2, CYP2C8 (Homo sapiens, UniProt P10632); test: Inhibition of CYP2C8 (unknown origin) at 10 uM relative to control; assay type: ADME
T2 sequence (P10632 whole entry): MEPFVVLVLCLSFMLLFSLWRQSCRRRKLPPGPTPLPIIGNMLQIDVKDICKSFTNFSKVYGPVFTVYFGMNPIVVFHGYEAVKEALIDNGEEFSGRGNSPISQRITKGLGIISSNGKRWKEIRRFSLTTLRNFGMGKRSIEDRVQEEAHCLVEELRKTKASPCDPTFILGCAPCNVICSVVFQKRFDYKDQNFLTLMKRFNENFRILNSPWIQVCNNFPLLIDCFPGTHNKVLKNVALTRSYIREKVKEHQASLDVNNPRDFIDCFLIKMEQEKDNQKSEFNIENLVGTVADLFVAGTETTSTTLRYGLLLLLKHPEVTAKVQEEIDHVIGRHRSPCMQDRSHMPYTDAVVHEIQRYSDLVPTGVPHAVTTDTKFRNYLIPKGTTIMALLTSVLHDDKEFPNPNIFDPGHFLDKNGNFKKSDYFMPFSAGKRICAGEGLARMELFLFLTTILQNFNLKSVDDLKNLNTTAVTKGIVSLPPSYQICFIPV

CYP2B6 = target: T3, CYP2B6 (Homo sapiens, UniProt P20813); test: Inhibition of CYP2B6 (unknown origin) at 10 uM relative to control; assay type: ADME
T3 sequence (P20813 whole entry): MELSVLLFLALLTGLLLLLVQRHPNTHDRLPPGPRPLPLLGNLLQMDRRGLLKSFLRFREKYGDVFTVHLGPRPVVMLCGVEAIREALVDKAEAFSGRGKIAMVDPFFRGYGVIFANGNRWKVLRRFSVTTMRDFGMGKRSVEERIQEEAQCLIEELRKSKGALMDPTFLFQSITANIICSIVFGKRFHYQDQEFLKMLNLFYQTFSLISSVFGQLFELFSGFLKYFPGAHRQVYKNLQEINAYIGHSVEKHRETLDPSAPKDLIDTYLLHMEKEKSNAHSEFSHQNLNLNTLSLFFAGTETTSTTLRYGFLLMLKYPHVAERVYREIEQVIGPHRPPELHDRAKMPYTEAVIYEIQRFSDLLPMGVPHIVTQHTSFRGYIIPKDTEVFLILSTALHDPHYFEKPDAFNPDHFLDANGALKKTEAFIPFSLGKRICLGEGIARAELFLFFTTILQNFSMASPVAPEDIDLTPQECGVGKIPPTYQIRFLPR

[8] = target: Voltage-gated inwardly rectifying potassium channel KCNH2 (Homo sapiens, UniProt Q12809); test: Inhibition of human ERG
Mus musculus [9] = test: (§2) Antiinflammatory activity in C57BL6/J mouse model of TLR3-induced acute airway inflammation assessed as inhibition of elevated neutrophils in BALF at 10 mg/kg, ip pre-treated 1 day before poly(I:C) stimulation followed by compound re-dosing at 10 mg/kg, ip before another poly(I:C) stimulation and measured after 1 day post last poly(I:C) stimulation; assay type: functional, organism-based
Outline: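 Male C57BL/6J mice, 12 weeks old, 5 per group, dosed 10 mg/kg one day before and again immediately before intranasal poly(I:C) (300 μg/50 μL PBS). BALF was collected 1 day later. Total viable cells were counted by trypan blue with a hemocytometer. Neutrophils were counted as a differential of 300 cells on Wright-Giemsa stained cytospins.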

Mus musculus [10] = test: (§3) Antiinflammatory activity in C57BL6/J mouse model of TLR3-induced acute airway inflammation assessed as inhibition of elevated MCP1 levels in BALF at 10 mg/kg, ip pre-treated 1 day before poly(I:C) stimulation followed by compound re-dosing at 10 mg/kg, ip before another poly(I:C) stimulation and measured after 1 day post last poly(I:C) stimulation by cytokine Bio-Plex assay; assay type: functional, organism-based
Outline: (§4)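 Male C57BL/6J mice, 12 weeks old, 5 per group, dosed 10 mg/kg the day before and again immediately before intranasal poly(I:C) (300 μg in 50 μL PBS). BALF was collected 1 day later by two 1 mL PBS lavages and centrifuged at 800 × g for 5 min at 4 °C. Supernatant cytokines were measured by multiplex bead immunoassay against recombinant standards in triplicate.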

Mus musculus [11] = test: as §3, with “po” for “ip”; assay type: functional, organism-based; outline: as §4
Mus musculus [12] = test: as §2, with “ISG54 gene expression” for “neutrophils”, “lung” for “BALF”; assay type: functional, organism-based
Outline: (§5)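 Male C57BL/6J mice, 12 weeks old, 5 per group, dosed 10 mg/kg one day before challenge and again immediately before intranasal poly(I:C) (300 μg in 50 μL PBS). Controls were vehicle alone and poly(I:C) alone. Lungs were taken 1 day later. Gene expression in lung tissue was measured by qRT-PCR, normalized to PPIA.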

Mus musculus [13] = test: as §2, with “CIG5 gene expression” for “neutrophils”, “lung” for “BALF”; assay type: functional, organism-based; outline: as §5
[14] = target: T4, Bromodomain-containing protein 4 (Homo sapiens, UniProt O60885); test: Inhibition of BRD4 in poly(I:C)-stimulated human SAECs TLR3-inducible CIG5 gene expression at 10 uM pre-incubated for 24 hrs before poly(I:C) stimulation for 4 hrs by qRT-PCR analysis relative to control
[15] = target: T4, Bromodomain-containing protein 4; test: Inhibition of BRD4 in poly(I:C)-stimulated human SAECs TLR3-inducible IL-6 gene expression at 10 uM pre-incubated for 24 hrs before poly(I:C) stimulation for 4 hrs by qRT-PCR analysis relative to control
[16] = target: T4, Bromodomain-containing protein 4; test: Inhibition of BRD4 in poly(I:C)-stimulated human SAECs TLR3-inducible CIG5 gene expression pre-incubated for 24 hrs before poly(I:C) stimulation for 4 hrs by qRT-PCR analysis
[17] = target: T4, Bromodomain-containing protein 4; test: Binding affinity to recombinant BRD4 BD2 (unknown origin) incubated for 1 hr by TR-FRET assay
[18] = target: Bromodomain-containing protein 2 (Homo sapiens, UniProt P25440); test: Binding affinity to recombinant BRD2 BD2 (unknown origin) incubated for 1 hr by TR-FRET assay
Chain of Bromodomain-containing protein 2 (P25440 whole entry): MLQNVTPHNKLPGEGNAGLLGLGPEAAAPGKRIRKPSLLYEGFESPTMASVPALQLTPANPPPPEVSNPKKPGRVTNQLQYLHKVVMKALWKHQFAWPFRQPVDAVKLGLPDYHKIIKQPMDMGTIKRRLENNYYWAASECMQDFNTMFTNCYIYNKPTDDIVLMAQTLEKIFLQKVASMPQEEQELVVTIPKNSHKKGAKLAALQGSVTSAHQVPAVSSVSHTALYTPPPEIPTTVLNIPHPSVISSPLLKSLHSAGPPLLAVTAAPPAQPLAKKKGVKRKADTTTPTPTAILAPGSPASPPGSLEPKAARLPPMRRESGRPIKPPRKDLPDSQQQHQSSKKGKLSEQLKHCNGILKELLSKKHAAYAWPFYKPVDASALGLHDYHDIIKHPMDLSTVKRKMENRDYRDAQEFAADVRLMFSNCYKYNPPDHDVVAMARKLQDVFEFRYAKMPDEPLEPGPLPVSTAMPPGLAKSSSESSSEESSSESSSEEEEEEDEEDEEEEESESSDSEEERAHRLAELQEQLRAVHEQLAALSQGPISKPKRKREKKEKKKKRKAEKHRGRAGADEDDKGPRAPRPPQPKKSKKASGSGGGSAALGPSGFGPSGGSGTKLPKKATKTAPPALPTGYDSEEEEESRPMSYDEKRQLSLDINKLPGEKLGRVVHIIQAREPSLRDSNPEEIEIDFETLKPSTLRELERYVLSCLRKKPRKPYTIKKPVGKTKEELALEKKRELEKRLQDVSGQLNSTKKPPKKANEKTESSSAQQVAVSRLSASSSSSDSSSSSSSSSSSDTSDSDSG

T1 sequence (P08684 whole entry): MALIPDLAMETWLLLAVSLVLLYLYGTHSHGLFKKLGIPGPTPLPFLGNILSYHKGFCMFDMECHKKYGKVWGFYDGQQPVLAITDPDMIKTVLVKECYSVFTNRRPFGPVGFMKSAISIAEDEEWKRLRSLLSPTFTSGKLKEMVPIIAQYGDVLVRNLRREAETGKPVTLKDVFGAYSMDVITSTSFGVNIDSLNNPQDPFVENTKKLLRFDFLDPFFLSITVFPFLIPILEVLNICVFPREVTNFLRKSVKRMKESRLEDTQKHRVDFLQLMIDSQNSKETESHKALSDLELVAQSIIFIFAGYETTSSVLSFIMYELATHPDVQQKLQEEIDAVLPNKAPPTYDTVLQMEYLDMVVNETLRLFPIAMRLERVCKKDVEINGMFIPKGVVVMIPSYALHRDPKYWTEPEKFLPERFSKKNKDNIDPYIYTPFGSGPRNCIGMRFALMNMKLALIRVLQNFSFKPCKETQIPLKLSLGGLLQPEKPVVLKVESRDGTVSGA
Chain of CYP2C9 (P11712 whole entry): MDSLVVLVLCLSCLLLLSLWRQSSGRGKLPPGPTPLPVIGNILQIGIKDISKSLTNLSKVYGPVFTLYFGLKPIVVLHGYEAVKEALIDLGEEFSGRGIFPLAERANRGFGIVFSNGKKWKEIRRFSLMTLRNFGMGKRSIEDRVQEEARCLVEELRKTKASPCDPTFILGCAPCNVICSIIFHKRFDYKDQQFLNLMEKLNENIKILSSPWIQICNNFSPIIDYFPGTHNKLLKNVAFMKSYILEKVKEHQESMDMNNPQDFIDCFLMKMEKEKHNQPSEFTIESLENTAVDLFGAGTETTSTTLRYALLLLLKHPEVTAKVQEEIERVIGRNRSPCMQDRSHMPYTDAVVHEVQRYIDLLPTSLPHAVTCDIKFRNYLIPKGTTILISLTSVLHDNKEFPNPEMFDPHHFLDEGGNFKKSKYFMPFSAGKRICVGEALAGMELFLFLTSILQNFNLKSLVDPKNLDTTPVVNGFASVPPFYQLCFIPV
Chain of Voltage-gated inwardly rectifying potassium channel KCNH2 (Q12809 whole entry): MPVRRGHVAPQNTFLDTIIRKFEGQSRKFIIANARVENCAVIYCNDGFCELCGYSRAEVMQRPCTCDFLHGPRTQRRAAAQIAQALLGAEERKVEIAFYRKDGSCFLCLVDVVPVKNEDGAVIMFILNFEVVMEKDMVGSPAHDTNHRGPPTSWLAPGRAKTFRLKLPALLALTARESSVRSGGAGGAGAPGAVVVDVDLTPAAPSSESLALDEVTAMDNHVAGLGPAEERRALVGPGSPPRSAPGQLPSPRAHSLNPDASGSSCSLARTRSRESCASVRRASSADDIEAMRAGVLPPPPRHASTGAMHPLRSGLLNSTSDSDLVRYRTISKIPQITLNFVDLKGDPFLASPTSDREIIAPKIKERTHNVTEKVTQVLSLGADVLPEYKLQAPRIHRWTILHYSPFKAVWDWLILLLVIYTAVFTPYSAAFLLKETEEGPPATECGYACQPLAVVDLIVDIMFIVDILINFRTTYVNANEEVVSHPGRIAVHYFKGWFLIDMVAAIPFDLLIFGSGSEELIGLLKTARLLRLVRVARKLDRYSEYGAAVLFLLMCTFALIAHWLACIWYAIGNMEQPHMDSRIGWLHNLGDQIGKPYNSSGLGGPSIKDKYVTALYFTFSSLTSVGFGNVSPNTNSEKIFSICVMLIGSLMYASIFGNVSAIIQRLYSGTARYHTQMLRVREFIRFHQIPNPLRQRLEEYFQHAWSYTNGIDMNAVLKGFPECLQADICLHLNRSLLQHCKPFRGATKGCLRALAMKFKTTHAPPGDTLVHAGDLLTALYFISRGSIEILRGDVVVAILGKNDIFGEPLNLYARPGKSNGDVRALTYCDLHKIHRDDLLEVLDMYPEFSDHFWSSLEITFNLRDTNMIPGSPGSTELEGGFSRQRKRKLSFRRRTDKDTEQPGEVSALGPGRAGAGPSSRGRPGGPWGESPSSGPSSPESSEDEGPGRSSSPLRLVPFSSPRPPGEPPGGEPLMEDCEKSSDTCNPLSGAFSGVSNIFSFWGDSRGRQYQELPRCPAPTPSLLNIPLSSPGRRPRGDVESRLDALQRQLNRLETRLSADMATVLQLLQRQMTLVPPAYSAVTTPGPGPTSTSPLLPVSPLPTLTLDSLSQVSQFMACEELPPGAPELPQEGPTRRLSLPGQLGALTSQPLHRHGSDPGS
Chain of CYP2D6 (P10635 whole entry): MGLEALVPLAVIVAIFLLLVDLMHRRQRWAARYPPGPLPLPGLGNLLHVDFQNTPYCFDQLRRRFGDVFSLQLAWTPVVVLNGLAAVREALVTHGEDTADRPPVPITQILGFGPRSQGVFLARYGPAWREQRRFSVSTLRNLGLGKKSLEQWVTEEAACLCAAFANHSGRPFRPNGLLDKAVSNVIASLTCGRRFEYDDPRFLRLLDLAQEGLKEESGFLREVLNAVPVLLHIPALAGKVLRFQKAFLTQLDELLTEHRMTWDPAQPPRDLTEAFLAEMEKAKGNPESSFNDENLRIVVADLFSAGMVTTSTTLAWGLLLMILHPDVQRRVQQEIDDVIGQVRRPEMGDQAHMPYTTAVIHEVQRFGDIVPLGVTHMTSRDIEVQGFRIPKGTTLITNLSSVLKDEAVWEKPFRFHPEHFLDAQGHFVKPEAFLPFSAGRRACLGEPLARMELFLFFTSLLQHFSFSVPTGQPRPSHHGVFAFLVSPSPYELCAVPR

half-life [1]: 4.1 h | Cmax [2]: 606 ng/mL | CLH [3]: 5.6 µL/min/mg | Fu [4]: 12% | Fu [5]: 17% | inhibition at 10 µM (CYP3A4 [6]): 9.5% | inhibition at 10 µM (CYP3A4 [7]): 8.2% | inhibition at 10 µM (CYP2C9): 1.9% | inhibition at 10 µM (CYP2D6): 0% | inhibition at 10 µM (CYP2C8): 17% | inhibition at 10 µM (CYP2B6): 27%
Structure (SMILES): COc1cc(OC)c2c(=O)cc(-c3cc(C)c(OC[C@H](O)CN4CCN(C)CC4)c(C)c3)oc2c1
IC50 [8]: > 30000 nM | inhibition (Mus musculus [9]): Active | inhibition (Mus musculus [10]): Active | inhibition (Mus musculus [11]): Active | inhibition (Mus musculus [12]): Active | inhibition (Mus musculus [13]): Active

inhibition [14]: 99% | inhibition [15]: 100% | IC50 [16]: 520 nM | IC50 [17]: 684 nM | IC50 [18]: 845 nM | half-life [1]: 3.5 h | Cmax [2]: 575 ng/mL
Structure (SMILES): COc1cc(OC)c2c(=O)cc(-c3cc(C)c(OC[C@H](O)CN4CCCCC4)c(C)c3)oc2c1
inhibition (Mus musculus [9]): Active | inhibition (Mus musculus [10]): Active | inhibition (Mus musculus [11]): Active | inhibition (Mus musculus [12]): Active | inhibition (Mus musculus [13]): Active
